Experiments:
[1] = species: Rattus norvegicus; test: In vitro inhibitory concentration producing 90% reduction in maximum contraction produced by KCl (20 mmol) in isolated aorta of rat.; assay type: functional
Method in brief: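 Isolated aortic tissue recorded isometrically via force-displacement transducers; equilibrated 90 min at 2 g resting tension, contracted with 20 mmol KCl, then cumulative concentration-response relaxation, each concentration added once the prior maximal effect developed. Glibenclamide 5 μM tested for reversal of relaxation. Drugs dissolved in DMSO. Mean EC90 ± SEM, number of experiments given.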

[2] = tested on: Rattus norvegicus; test: The compound was evaluated for hypotensive activity in anaesthetized Sprague Dawley rats on intravenous administration; assay type: functional
Method in brief: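 Male Sprague Dawley rats (280–350 g), pentobarbitone 60 mg/kg ip, ventilated; carotid blood pressure recorded. 15-min iv infusion via jugular vein, one per rat, vehicle PEG 200 with 0.01 N HCl diluted 1:10 in saline. Max MBP change over ≥30 min; two or more doses in 3–4 rats; dose giving 30 mmHg fall by linear regression vs log dose.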

SMILES: C/N=C(\S)C1(c2cccnc2)CCCC1
- IC90 ([1]; Rattus norvegicus, Aorta): 30 µM

SMILES: C/N=C(/S)[C@]1(c2cccnc2)CCCCS1(=O)=O
- IC90 ([1]; Rattus norvegicus, Aorta): > 30 µM

SMILES: C/N=C(\S)[C@]1(c2cccnc2)CCCO1
- IC90 ([1]; Rattus norvegicus, Aorta): > 30 µM

SMILES: C/N=C(\S)C1(c2cccnc2)CCCCC1
- IC90 ([1]; Rattus norvegicus, Aorta): 3 µM

SMILES: C/N=C(\S)C1(c2cccnc2)SCCCS1
- IC90 ([1]; Rattus norvegicus, Aorta): > 30 µM

SMILES: C/N=C(\S)[C@]1(c2cccnc2)CCCCS1
- ED30 [2]: 1.5 mg/kg
- IC90 ([1]; Rattus norvegicus, Aorta): > 30 µM

SMILES: C/N=C(\S)[C@]1(c2cccnc2)CCCS1
- IC90 ([1]; Rattus norvegicus, Aorta): > 30 µM

SMILES: CNC(=S)[C@]1(c2cccnc2)CCCC[S@+]1[O-]
- IC90 ([1]; Rattus norvegicus, Aorta): > 30 µM

SMILES: C/N=C(\S)[C@]1(c2cccnc2)OCCCS1
- IC90 ([1]; Rattus norvegicus, Aorta): > 30 µM

SMILES: C/N=C(\S)[C@]1(c2ccncc2)CCCC[S+]1[O-] (some centres not stated)
- IC90 ([1]; Rattus norvegicus, Aorta): 25 µM

SMILES: C/N=C(\S)[C@]1(c2cccc(F)c2)CCCC[S+]1[O-] (some centres not stated)
- IC90 ([1]; Rattus norvegicus, Aorta): 7 µM

SMILES: COC(=O)CC/N=C(\S)[C@]1(c2cccnc2)CCCC[S+]1[O-] (some centres not stated)
- IC90 ([1]; Rattus norvegicus, Aorta): > 30 µM

SMILES: COC(=N)[C@]1(c2cccnc2)CCCC[S+]1[O-] (some centres not stated)
- IC90 ([1]; Rattus norvegicus, Aorta): > 30 µM

SMILES: CNC(=O)[C@]1(c2cccnc2)CCCC[S+]1[O-] (some centres not stated)
- IC90 ([1]; Rattus norvegicus, Aorta): > 30 µM

SMILES: [O-][S+]1CCCC[C@]1(CO)c1cccnc1 (some centres not stated)
- IC90 ([1]; Rattus norvegicus, Aorta): > 30 µM

SMILES: N#C[C@]1(c2cccnc2)CCCC[S+]1[O-] (some centres not stated)
- IC90 ([1]; Rattus norvegicus, Aorta): > 30 µM

SMILES: C/N=C(\S)[C@]1(c2cccc(C(F)(F)F)c2)CCCC[S+]1[O-] (some centres not stated)
- IC90 ([1]; Rattus norvegicus, Aorta): 0.8 µM

SMILES: C/N=C(\S)[C@]1(c2cc(Cl)cc(Cl)c2)CCCC[S+]1[O-] (some centres not stated)
- IC90 ([1]; Rattus norvegicus, Aorta): 0.4 µM

SMILES: C/N=C(\S)[C@]1(c2ccc(Cl)c(Cl)c2)CCCC[S+]1[O-] (some centres not stated)
- ED30 [2]: 1.28 mg/kg
- IC90 ([1]; Rattus norvegicus, Aorta): 0.3 µM

SMILES: C/N=C(\S)[C@]1(c2nc3ccccc3s2)CCCC[S+]1[O-] (some centres not stated)
- IC90 ([1]; Rattus norvegicus, Aorta): 29 µM

SMILES: C/N=C(\S)[C@]1(c2ccccc2)CCCC[S+]1[O-] (some centres not stated)
- IC90 ([1]; Rattus norvegicus, Aorta): 9.5 µM

SMILES: CCCC/N=C(\S)[C@]1(c2cccnc2)CCCC[S+]1[O-] (some centres not stated)
- ED30 [2]: 1.5 mg/kg
- IC90 ([1]; Rattus norvegicus, Aorta): 8 µM

SMILES: C/N=C(\S)[C@]1(c2ccc3ccccc3c2)CCCC[S+]1[O-] (some centres not stated)
- IC90 ([1]; Rattus norvegicus, Aorta): 2 µM

SMILES: C/N=C(\S)[C@]1(c2cnc(-c3ccccc3)s2)CCCC[S+]1[O-] (some centres not stated)
- IC90 ([1]; Rattus norvegicus, Aorta): 4 µM

SMILES: C/N=C(\S)[C@]1(c2ccc(Cl)cc2)CCCC[S+]1[O-] (some centres not stated)
- IC90 ([1]; Rattus norvegicus, Aorta): 2.8 µM

SMILES: C/N=C(\S)[C@]1(c2ccc(-c3ccccc3)cc2)CCCC[S+]1[O-] (some centres not stated)
- IC90 ([1]; Rattus norvegicus, Aorta): 12 µM

SMILES: CC/N=C(\S)[C@]1(c2cccnc2)CCCC[S+]1[O-] (some centres not stated)
- ED30 [2]: 0.15 mg/kg
- IC90 ([1]; Rattus norvegicus, Aorta): 0.3 µM

SMILES: C/N=C(\S)[C@]1(c2cccc(C(N)=O)c2)CCCC[S+]1[O-] (some centres not stated)
- IC90 ([1]; Rattus norvegicus, Aorta): 12 µM

SMILES: C/N=C(\SC)[C@]1(c2cccnc2)CCCC[S+]1[O-] (some centres not stated)
- IC90 ([1]; Rattus norvegicus, Aorta): > 30 µM

SMILES: C/N=C(\S)[C@]1(c2ccns2)CCCC[S+]1[O-] (some centres not stated)
- IC90 ([1]; Rattus norvegicus, Aorta): 7 µM

SMILES: O=C(O)CC/N=C(\S)[C@]1(c2cccnc2)CCCC[S+]1[O-] (some centres not stated)
- IC90 ([1]; Rattus norvegicus, Aorta): > 30 µM

SMILES: C/N=C(\S)[C@]1(c2ccc(Cl)nc2)CCCC[S+]1[O-] (some centres not stated)
- IC90 ([1]; Rattus norvegicus, Aorta): 0.3 µM

SMILES: C/N=C(\S)[C@]1(c2ccccn2)CCCC[S+]1[O-] (some centres not stated)
- IC90 ([1]; Rattus norvegicus, Aorta): > 30 µM

SMILES: N/N=C(\S)[C@]1(c2cccnc2)CCCC[S+]1[O-] (some centres not stated)
- IC90 ([1]; Rattus norvegicus, Aorta): > 30 µM

SMILES: [O-][S+]1CCCC[C@]1(CS)c1cccnc1 (some centres not stated)
- IC90 ([1]; Rattus norvegicus, Aorta): > 30 µM

SMILES: CCC/N=C(\S)[C@]1(c2cccnc2)CCCC[S+]1[O-] (some centres not stated)
- IC90 ([1]; Rattus norvegicus, Aorta): 0.6 µM

SMILES: CC(C)/N=C(\S)[C@]1(c2cccnc2)CCCC[S+]1[O-] (some centres not stated)
- IC90 ([1]; Rattus norvegicus, Aorta): 10 µM

SMILES: C/N=C(\S)[C@]1(c2cccc(C(=O)O)c2)CCCC[S+]1[O-] (some centres not stated)
- IC90 ([1]; Rattus norvegicus, Aorta): > 30 µM

SMILES: [O-][S+]1CCCC[C@]1(/C(S)=N/c1ccccc1)c1cccnc1 (some centres not stated)
- IC90 ([1]; Rattus norvegicus, Aorta): > 30 µM

SMILES: C/N=C(\S)[C@]1(c2cccc(C#N)c2)CCCC[S+]1[O-] (some centres not stated)
- ED30 [2]: 0.63 mg/kg
- IC90 ([1]; Rattus norvegicus, Aorta): 1.6 µM

SMILES: C/N=C(\S)[C@]1(c2cnc3ccccc3c2)CCCC[S+]1[O-] (some centres not stated)
- ED30 [2]: 0.04 mg/kg
- IC90 ([1]; Rattus norvegicus, Aorta): 0.06 µM

SMILES: C/N=C(/S)[C@]1(c2cccnc2)CCCC[S@@+]1[O-] (stereo in doubt; 8a) [APRIKALIM]
- IC90 [1]: 0.7 µM

SMILES: C/N=C(/S)[C@]1(c2cccnc2)CCCC[S@@+]1[O-] (stereo in doubt; 8b) [APRIKALIM]
- IC90 [1]: 0.4 µM

SMILES: C/N=C(/S)[C@]1(c2cccnc2)CCCC[S@@+]1[O-] (stereo in doubt; 8c) [APRIKALIM]
- IC90 [1]: > 30 µM

SMILES: CC1(C)Oc2ccc(C#N)cc2C(N2CCCC2=O)C1O (configuration not stated) [CROMAKALIM]
- ED30 [2]: 0.06 mg/kg
- IC90 ([1]; Rattus norvegicus, Aorta): 0.2 µM
